Measurements published in ChEMBL document CHEMBL1221240, “An efficient one-pot synthesis of heterocycle-fused 1,2,3-triazole derivatives as anti-cancer agents” (Bioorg Med Chem Lett, 2010).
In brackets after ≈: the same amount, converted by molar mass.

Columns and labels:
Format in all cases: functional, cell-based
HepG2 = assay: Cytotoxicity against human HepG2 cells by MTT assay
A-431 = assay: Cytotoxicity against human A431 cells by MTT assay
Procedure, shortened: (§1)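 In vitro MTT assay on human tumour cells: myeloid leukaemia K562 and HL-60, ovarian carcinoma Skov-3, epidermoid carcinoma A431, and lung adenocarcinoma A549. IC50 is the concentration that lowers optical density of treated cells by 50% relative to untreated cells. Values are means of three independent determinations.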

K562 = assay: Cytotoxicity against human K562 cells by MTT assay; procedure, shortened: as §1
A549 = assay: Cytotoxicity against human A549 cells by MTT assay; procedure, shortened: as §1
SK-OV-3 = assay: Cytotoxicity against human SKOV3 cells by MTT assay; procedure, shortened: as §1
HL-60 = assay: Cytotoxicity against human HL60 cells by MTT assay; procedure, shortened: as §1

Compound: COc1ccc(C(=O)c2nnn3c2NCC3)cc1
- IC50 (HepG2): > 200 µg/mL
- IC50 (A-431): > 200 µg/mL
- IC50 (K562): 2.8 µg/mL (≈ 11.5 µM)
- IC50 (A549): > 200 µg/mL
- IC50 (SK-OV-3): 159 µg/mL (≈ 651 µM)
- IC50 (HL-60): > 200 µg/mL

Compound: Cc1ccc(C(=O)c2nnn3c2NCC3)cc1
- IC50 (HepG2): > 200 µg/mL
- IC50 (A-431): > 200 µg/mL
- IC50 (K562): 9.4 µg/mL (≈ 41.2 µM)
- IC50 (A549): > 200 µg/mL
- IC50 (SK-OV-3): > 200 µg/mL
- IC50 (HL-60): > 200 µg/mL

Compound: O=C(c1ccccc1)c1nnn2c1NCC2
- IC50 (HepG2): > 200 µg/mL
- IC50 (A-431): > 200 µg/mL
- IC50 (K562): 92 µg/mL (≈ 429 µM)
- IC50 (A549): > 200 µg/mL
- IC50 (SK-OV-3): > 200 µg/mL
- IC50 (HL-60): > 200 µg/mL

Compound: O=C(c1ccc(Cl)cc1)c1nnn2c1NCC2
- IC50 (HepG2): > 200 µg/mL
- IC50 (A-431): 57.6 µg/mL (≈ 232 µM)
- IC50 (K562): 16.1 µg/mL (≈ 64.7 µM)
- IC50 (A549): > 200 µg/mL
- IC50 (SK-OV-3): > 200 µg/mL
- IC50 (HL-60): > 200 µg/mL

Compound: CC(=O)c1nnn2c1NCC2
- IC50 (HepG2): > 200 µg/mL
- IC50 (A-431): > 200 µg/mL
- IC50 (K562): > 200 µg/mL
- IC50 (A549): > 200 µg/mL
- IC50 (SK-OV-3): > 200 µg/mL
- IC50 (HL-60): > 200 µg/mL

Compound: COc1ccc(C(=O)c2nnn3c2NCCC3)cc1
- IC50 (HepG2): > 200 µg/mL
- IC50 (A-431): 64.4 µg/mL (≈ 249 µM)
- IC50 (K562): 3.4 µg/mL (≈ 13.2 µM)
- IC50 (A549): > 200 µg/mL
- IC50 (SK-OV-3): 190 µg/mL (≈ 736 µM)
- IC50 (HL-60): > 200 µg/mL

Compound: Cc1ccc(C(=O)c2nnn3c2NCCC3)cc1
- IC50 (HepG2): > 200 µg/mL
- IC50 (A-431): > 200 µg/mL
- IC50 (K562): 1.5 µg/mL (≈ 6.19 µM)
- IC50 (A549): > 200 µg/mL
- IC50 (SK-OV-3): 124 µg/mL (≈ 512 µM)
- IC50 (HL-60): > 200 µg/mL

Compound: O=C(c1ccccc1)c1nnn2c1NCCC2
- IC50 (HepG2): > 200 µg/mL
- IC50 (A-431): > 200 µg/mL
- IC50 (K562): 28.6 µg/mL (≈ 125 µM)
- IC50 (A549): > 200 µg/mL
- IC50 (SK-OV-3): > 200 µg/mL
- IC50 (HL-60): > 200 µg/mL

Compound: O=C(c1ccc(Cl)cc1)c1nnn2c1NCCC2
- IC50 (HepG2): > 200 µg/mL
- IC50 (A-431): > 200 µg/mL
- IC50 (K562): 3.2 µg/mL (≈ 12.2 µM)
- IC50 (A549): > 200 µg/mL
- IC50 (SK-OV-3): > 200 µg/mL
- IC50 (HL-60): > 200 µg/mL

Compound: COc1ccc(C(=O)c2nnn3c2OCC3)cc1
- IC50 (HepG2): > 200 µg/mL
- IC50 (A-431): 1.9 µg/mL (≈ 7.75 µM)
- IC50 (K562): 1 µg/mL (≈ 4.08 µM)
- IC50 (A549): 58 µg/mL (≈ 237 µM)
- IC50 (SK-OV-3): 9.6 µg/mL (≈ 39.1 µM)
- IC50 (HL-60): 21.1 µg/mL (≈ 86 µM)

Compound: Cc1ccc(C(=O)c2nnn3c2OCC3)cc1
- IC50 (HepG2): 198 µg/mL (≈ 864 µM)
- IC50 (A-431): 12.7 µg/mL (≈ 55.4 µM)
- IC50 (K562): 127 µg/mL (≈ 554 µM)
- IC50 (A549): 79 µg/mL (≈ 345 µM)
- IC50 (SK-OV-3): 8.5 µg/mL (≈ 37.1 µM)
- IC50 (HL-60): 13.7 µg/mL (≈ 59.8 µM)

Compound: O=C(c1ccccc1)c1nnn2c1OCC2
- IC50 (HepG2): > 200 µg/mL
- IC50 (A-431): 10.8 µg/mL (≈ 50.2 µM)
- IC50 (K562): > 200 µg/mL
- IC50 (A549): 78 µg/mL (≈ 362 µM)
- IC50 (SK-OV-3): 66.1 µg/mL (≈ 307 µM)
- IC50 (HL-60): 17.2 µg/mL (≈ 79.9 µM)

Compound: O=C(c1ccc(Cl)cc1)c1nnn2c1OCC2
- IC50 (HepG2): > 200 µg/mL
- IC50 (A-431): 3.8 µg/mL (≈ 15.2 µM)
- IC50 (K562): > 200 µg/mL
- IC50 (A549): 42 µg/mL (≈ 168 µM)
- IC50 (SK-OV-3): 8.6 µg/mL (≈ 34.4 µM)
- IC50 (HL-60): 6.5 µg/mL (≈ 26 µM)
